ChEMBL document CHEMBL5113397, “Identification, optimization, and biological evaluation of 3-O-β-chacotriosyl ursolic acid derivatives as novel SARS-CoV-2 entry inhibitors by targeting the prefusion state of spike protein” (Eur J Med Chem, 2022)
Activity calls are given as the source filed them. The rule behind the calls is not given here.

What was measured:
SARS-CoV-2 [1] = assay: Antiviral activity against pseudovirus SARS-CoV-2 spike protein infected human HEK293T cells overexpressing ACE2 assessed as inhibition on pseudovirus infection at 10 uM incubated for 48 hrs by luciferase assay; assay type: functional; conditions: Severe acute respiratory syndrome coronavirus 2, HEK-293T
Method in brief: (§1)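 S plasmid (wild type, or E484K, D614G or N501Y mutant) transfected into 293T cells; PsV-containing supernatant harvested at 48 h. 293T-ACE2 cells seeded 24 h ahead, then given an equal-volume mix of compound dilutions and PsV supernatant for 48 h. Cells lysed and luciferase activity quantified. Mean ± SD of three experiments.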

SARS-CoV-2 [2] = assay: Antiviral activity against pseudovirus SARS-CoV-2 spike protein infected human HEK293T cells overexpressing ACE2 assessed as inhibition on pseudovirus infection at 40 uM incubated for 48 hrs by luciferase assay; assay type: functional; conditions: Severe acute respiratory syndrome coronavirus 2, HEK-293T; method in brief: as §1
SARS-CoV-2 [3] = assay: Antiviral activity against pseudovirus SARS-CoV-2 spike protein infected human HEK293T cells overexpressing ACE2 assessed as inhibition on pseudovirus infection incubated for 48 hrs by luciferase assay; assay type: functional, organism-based; conditions: Severe acute respiratory syndrome coronavirus 2, HEK-293T; method in brief: as §1
[4] = Selectivity index, ratio of CC50 for cytotoxicity against human HEK293T cells overexpressing human ACE2 to EC50 for antiviral activity against SARS-CoV-2 VSV-G pseudotyped virus infected human HEK293T cells overexpressing ACE2; assay type: toxicity, cell-based; conditions: read-out: Ratio CC50/EC50
SARS-CoV-2 [5] = assay: Antiviral activity against SARS-CoV-2 VSV-G pseudotyped virus infected human HEK293T cells overexpressing ACE2 incubated for 48 hrs by luciferase assay; assay type: functional, organism-based; conditions: Severe acute respiratory syndrome coronavirus 2, HEK-293T
SARS-CoV-2 [6] = assay: Antiviral activity against pseudovirus SARS-CoV-2 spike protein with E484K mutant infected human HEK293T cells overexpressing ACE2 assessed as inhibition on pseudovirus infection at 5 to 40 uM incubated for 48 hrs by luciferase assay; assay type: functional, organism-based; conditions: Severe acute respiratory syndrome coronavirus 2, dose 5-40 µM; method in brief: as §1
SARS-CoV-2 [7] = assay: Antiviral activity against pseudovirus SARS-CoV-2 spike protein with D614G mutant infected human HEK293T cells overexpressing ACE2 assessed as inhibition on pseudovirus infection at 5 to 40 uM incubated for 48 hrs by luciferase assay; assay type: functional, organism-based; conditions: Severe acute respiratory syndrome coronavirus 2, dose 5-40 µM; method in brief: as §1
SARS-CoV-2 [8] = assay: Antiviral activity against pseudovirus SARS-CoV-2 spike protein with N501Y mutant infected human HEK293T cells overexpressing ACE2 assessed as inhibition on pseudovirus infection at 5 to 40 uM incubated for 48 hrs by luciferase assay; assay type: functional, organism-based; conditions: Severe acute respiratory syndrome coronavirus 2, dose 5-40 µM; method in brief: as §1
SARS-CoV-2 [9] = assay: Antiviral activity against pseudotyped spike protein mutant B.1.1.7 SARS-CoV-2 Alpha variant infected human HEK293T cells overexpressing ACE2 assessed as inhibition on viral entry incubated for 48 hrs by luciferase assay; assay type: functional, organism-based, Severe acute respiratory syndrome coronavirus 2
SARS-CoV-2 [10] = assay: Antiviral activity against pseudotyped spike protein mutant B.1.351 SARS-CoV-2 Beta variant infected human HEK293T cells overexpressing ACE2 assessed as inhibition on viral entry incubated for 48 hrs by luciferase assay; assay type: functional, organism-based, Severe acute respiratory syndrome coronavirus 2
SARS-CoV-2 [11] = assay: Antiviral activity against pseudotyped spike protein mutant P.10 SARS-CoV-2 Gamma variant infected human HEK293T cells overexpressing ACE2 assessed as inhibition on viral entry incubated for 48 hrs by luciferase assay; assay type: functional, organism-based, Severe acute respiratory syndrome coronavirus 2
SARS-CoV-2 [12] = assay: Antiviral activity against pseudovirus spike protein mutant B.1.617.2 SARS-CoV-2 Delta variant infected human HEK293T cells overexpressing ACE2 assessed as inhibition on viral entry incubated for 48 hrs by luciferase assay; assay type: functional, organism-based, Severe acute respiratory syndrome coronavirus 2
SARS-CoV-2 [13] = assay: Antiviral activity against pseudovirus SARS-CoV-2 spike protein mutant Omicron variant infected human HEK293T cells overexpressing ACE2 assessed as inhibition on viral entry incubated for 48 hrs by luciferase assay; assay type: functional, organism-based, Severe acute respiratory syndrome coronavirus 2

| SMILES | inhibition at 10 µM (SARS-CoV-2 [1]) [%] | inhibition at 40 µM (SARS-CoV-2 [2]) [%] | EC50 (SARS-CoV-2 [3]) [µM] | other results |
| --- | --- | --- | --- | --- |
| C[C@H]1[C@H](C)CC[C@]2(C(=O)Nc3ccc4ccccc4c3)CC[C@]3(C)C(=CC[C@@H]4[C@@]5(C)CC[C@H](O[C@@H]6O[C@H](CO)[C@@H](O[C@@H]7O[C@@H](C)[C@H](O)[C@@H](O)[C@H]7O)[C@H](O)[C@H]6O[C@@H]6O[C@@H](C)[C@H](O)[C@@H](O)[C@H]6O)C(C)(C)[C@@H]5CC[C@]43C)[C@H]12 | 14.5 | -7.27 |  |  |
| C[C@H]1[C@H](C)CC[C@]2(C(=O)Nc3ccccc3Cl)CC[C@]3(C)C(=CC[C@@H]4[C@@]5(C)CC[C@H](O[C@@H]6O[C@H](CO)[C@@H](O[C@@H]7O[C@@H](C)[C@H](O)[C@@H](O)[C@H]7O)[C@H](O)[C@H]6O[C@@H]6O[C@@H](C)[C@H](O)[C@@H](O)[C@H]6O)C(C)(C)[C@@H]5CC[C@]43C)[C@H]12 |  |  | 12.7 |  |
| C[C@H]1[C@H](C)CC[C@]2(C(=O)NCCc3ccccc3)CC[C@]3(C)C(=CC[C@@H]4[C@@]5(C)CC[C@H](O[C@@H]6O[C@H](CO)[C@@H](O[C@@H]7O[C@@H](C)[C@H](O)[C@@H](O)[C@H]7O)[C@H](O)[C@H]6O[C@@H]6O[C@@H](C)[C@H](O)[C@@H](O)[C@H]6O)C(C)(C)[C@@H]5CC[C@]43C)[C@H]12 | 49.5 | 28.2 |  |  |
| COc1ccccc1NC(=O)[C@]12CC[C@@H](C)[C@H](C)[C@H]1C1=CC[C@@H]3[C@@]4(C)CC[C@H](O[C@@H]5O[C@H](CO)[C@@H](O[C@@H]6O[C@@H](C)[C@H](O)[C@@H](O)[C@H]6O)[C@H](O)[C@H]5O[C@@H]5O[C@@H](C)[C@H](O)[C@@H](O)[C@H]5O)C(C)(C)[C@@H]4CC[C@@]3(C)[C@]1(C)CC2 |  |  | 10.7 | selectivity ratio [4]: 4.05 |
| C[C@H]1[C@H](C)CC[C@]2(C(=O)Nc3ccc4c(cnn4C)c3)CC[C@]3(C)C(=CC[C@@H]4[C@@]5(C)CC[C@H](O[C@@H]6O[C@H](CO)[C@@H](O[C@@H]7O[C@@H](C)[C@H](O)[C@@H](O)[C@H]7O)[C@H](O)[C@H]6O[C@@H]6O[C@@H](C)[C@H](O)[C@@H](O)[C@H]6O)C(C)(C)[C@@H]5CC[C@]43C)[C@H]12 | 51.9 | 41.1 |  |  |
| C[C@H]1[C@H](C)CC[C@]2(C(=O)Nc3ccc(Cc4ccccc4)cc3)CC[C@]3(C)C(=CC[C@@H]4[C@@]5(C)CC[C@H](O[C@@H]6O[C@H](CO)[C@@H](O[C@@H]7O[C@@H](C)[C@H](O)[C@@H](O)[C@H]7O)[C@H](O)[C@H]6O[C@@H]6O[C@@H](C)[C@H](O)[C@@H](O)[C@H]6O)C(C)(C)[C@@H]5CC[C@]43C)[C@H]12 | 19.2 | 10.3 |  |  |
| C[C@H]1[C@H](C)CC[C@]2(C(=O)N3CCc4ccccc4C3)CC[C@]3(C)C(=CC[C@@H]4[C@@]5(C)CC[C@H](O[C@@H]6O[C@H](CO)[C@@H](O[C@@H]7O[C@@H](C)[C@H](O)[C@@H](O)[C@H]7O)[C@H](O)[C@H]6O[C@@H]6O[C@@H](C)[C@H](O)[C@@H](O)[C@H]6O)C(C)(C)[C@@H]5CC[C@]43C)[C@H]12 | 58.7 | 32.5 |  |  |
| C[C@H]1[C@H](C)CC[C@]2(C(=O)Nc3ccc(-c4ccccc4)cc3)CC[C@]3(C)C(=CC[C@@H]4[C@@]5(C)CC[C@H](O[C@@H]6O[C@H](CO)[C@@H](O[C@@H]7O[C@@H](C)[C@H](O)[C@@H](O)[C@H]7O)[C@H](O)[C@H]6O[C@@H]6O[C@@H](C)[C@H](O)[C@@H](O)[C@H]6O)C(C)(C)[C@@H]5CC[C@]43C)[C@H]12 | 27.4 | 16.9 |  |  |
| C[C@H]1[C@H](C)CC[C@]2(C(=O)NCc3ccccc3)CC[C@]3(C)C(=CC[C@@H]4[C@@]5(C)CC[C@H](O[C@@H]6O[C@H](CO)[C@@H](O[C@@H]7O[C@@H](C)[C@H](O)[C@@H](O)[C@H]7O)[C@H](O)[C@H]6O[C@@H]6O[C@@H](C)[C@H](O)[C@@H](O)[C@H]6O)C(C)(C)[C@@H]5CC[C@]43C)[C@H]12 | 92.5 | 59.2 | 12 | EC50 (SARS-CoV-2 [5]): > 100 µM; selectivity ratio [4]: > 10 |
| COc1cccc(OC)c1NC(=O)[C@]12CC[C@@H](C)[C@H](C)[C@H]1C1=CC[C@@H]3[C@@]4(C)CC[C@H](O[C@@H]5O[C@H](CO)[C@@H](O[C@@H]6O[C@@H](C)[C@H](O)[C@@H](O)[C@H]6O)[C@H](O)[C@H]5O[C@@H]5O[C@@H](C)[C@H](O)[C@@H](O)[C@H]5O)C(C)(C)[C@@H]4CC[C@@]3(C)[C@]1(C)CC2 | 96.8 | 46.8 | 9.84 | EC50 (SARS-CoV-2 [5]): > 100 µM; selectivity ratio [4]: > 10.2; inhibition (SARS-CoV-2 [6]): Active; inhibition (SARS-CoV-2 [7]): Active; inhibition (SARS-CoV-2 [8]): Active; EC50 (SARS-CoV-2 [9]): 7.68 µM; EC50 (SARS-CoV-2 [10]): 11.6 µM; EC50 (SARS-CoV-2 [11]): 2.66 µM; EC50 (SARS-CoV-2 [12]): 1.78 µM; EC50 (SARS-CoV-2 [13]): 7.23 µM |
| C[C@H]1[C@H](C)CC[C@]2(C(=O)Nc3ccc4ncccc4c3)CC[C@]3(C)C(=CC[C@@H]4[C@@]5(C)CC[C@H](O[C@@H]6O[C@H](CO)[C@@H](O[C@@H]7O[C@@H](C)[C@H](O)[C@@H](O)[C@H]7O)[C@H](O)[C@H]6O[C@@H]6O[C@@H](C)[C@H](O)[C@@H](O)[C@H]6O)C(C)(C)[C@@H]5CC[C@]43C)[C@H]12 | 33.1 | 27.4 |  |  |
| C[C@H]1[C@H](C)CC[C@]2(C(=O)Nc3ccc4c(c3)OCCO4)CC[C@]3(C)C(=CC[C@@H]4[C@@]5(C)CC[C@H](O[C@@H]6O[C@H](CO)[C@@H](O[C@@H]7O[C@@H](C)[C@H](O)[C@@H](O)[C@H]7O)[C@H](O)[C@H]6O[C@@H]6O[C@@H](C)[C@H](O)[C@@H](O)[C@H]6O)C(C)(C)[C@@H]5CC[C@]43C)[C@H]12 | 30.4 | -2.49 |  |  |
| C[C@H]1[C@H](C)CC[C@]2(C(=O)NC(c3ccccc3)c3ccccc3)CC[C@]3(C)C(=CC[C@@H]4[C@@]5(C)CC[C@H](O[C@@H]6O[C@H](CO)[C@@H](O[C@@H]7O[C@@H](C)[C@H](O)[C@@H](O)[C@H]7O)[C@H](O)[C@H]6O[C@@H]6O[C@@H](C)[C@H](O)[C@@H](O)[C@H]6O)C(C)(C)[C@@H]5CC[C@]43C)[C@H]12 | 1.58 | 0.47 |  |  |
| COc1ccc(CNC(=O)[C@]23CC[C@@H](C)[C@H](C)[C@H]2C2=CC[C@@H]4[C@@]5(C)CC[C@H](O[C@@H]6O[C@H](CO)[C@@H](O[C@@H]7O[C@@H](C)[C@H](O)[C@@H](O)[C@H]7O)[C@H](O)[C@H]6O[C@@H]6O[C@@H](C)[C@H](O)[C@@H](O)[C@H]6O)C(C)(C)[C@@H]5CC[C@@]4(C)[C@]2(C)CC3)cc1 | 85.7 | 36.3 | 11.8 | EC50 (SARS-CoV-2 [5]): > 100 µM; selectivity ratio [4]: > 10 |
| O=C(/C=C/c1ccc(O)c2oc(-c3ccc(O)c(O)c3)cc12)O[C@H](Cc1ccc(O)c(O)c1)C(=O)O | 98.3 | 80.2 |  |  |
| C[C@H]1[C@H](C)CC[C@]2(C(=O)Nc3ccc4sccc4c3)CC[C@]3(C)C(=CC[C@@H]4[C@@]5(C)CC[C@H](O[C@@H]6O[C@H](CO)[C@@H](O[C@@H]7O[C@@H](C)[C@H](O)[C@@H](O)[C@H]7O)[C@H](O)[C@H]6O[C@@H]6O[C@@H](C)[C@H](O)[C@@H](O)[C@H]6O)C(C)(C)[C@@H]5CC[C@]43C)[C@H]12 | -21.7 | -31.8 |  |  |
